Results from ChEMBL document CHEMBL3872211, “4, 5-Dihydrooxazole-pyrazoline hybrids: Synthesis and their evaluation as potential antimalarial agents” (Eur J Med Chem, 2016).
Values after ≈ are worked out from the molar mass of the structure shown. Active and inactive are the calls of the source. No cut-off for these calls is given here.

Tests used:
Plasmodium falciparum [1] = assay: Antimalarial activity against chloroquine-sensitive Plasmodium falciparum 3D7 infected in human red blood cells assessed as inhibition of schizont stage parasite growth measured after 24 hrs by giemsa staining based assay; type: functional, cell-based; conditions: 3D7, 24 h
In short: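 Parasitized RBCs (2-3% parasitemia, 8% hematocrit) in RPMI 1640 with human AB+ serum were exposed to serial dilutions of test samples from 1 mg/ml stock. Incubation was 24 h at 37 °C under 90% N2/5% CO2/5% O2. Giemsa-stained smears were scored for schizonts (≥3 merozoites). IC50 was taken from dose-response curves by non-linear regression.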

Plasmodium falciparum [2] = assay: Antimalarial activity against chloroquine-resistant Plasmodium falciparum RKL9 infected in human red blood cells assessed as inhibition of schizont stage parasite growth measured after 24 hrs by giemsa staining based assay; type: functional, cell-based; conditions: RKL9, 24 h
In short: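 P. falciparum RKL9 parasitized RBCs at 2-3% parasitemia, 8% hematocrit in RPMI 1640 with human AB+ serum. Exposed to serial dilutions of test samples, 24 h at 37 °C under 90% N2/5% CO2/5% O2. Giemsa-stained smears; schizonts (≥3 merozoites) counted; IC50 by non-linear regression of dose-response curves.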

[3] = Selectivity index, ratio of IC50 for cytotoxicity against African green monkey vero cells to IC50 for antimalarial activity against chloroquine-sensitive Plasmodium falciparum 3D7 infected in human red blood cells; type: toxicity, cell-based; conditions: read-out: Ratio IC50
In short: (§1)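 SI = CC50/IC50. CC50 from Vero cells exposed 72 h to compound dilutions, MTT read-out (modified Mosmann method). Antimalarial IC50 from 24 h, 37 °C P. falciparum (3D7 or RKL9) RBC culture, Giemsa schizont counts, non-linear regression.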

[4] = Resistance index, ratio of IC50 for chloroquine-resistant Plasmodium falciparum RKL9 infected in human RBC to IC50 for chloroquine-sensitive Plasmodium falciparum 3D7 infected in human red blood cells; type: functional
In short: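 Ratio of IC50 vs RKL9 to IC50 vs 3D7. Both from 24 h, 37 °C culture in RBCs (2-3% parasitemia, 8% hematocrit, RPMI 1640 plus human AB+ serum, 90% N2/5% CO2/5% O2), Giemsa smear schizont counts, non-linear regression.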

[5] = Selectivity index, ratio of IC50 for cytotoxicity against African green monkey vero cells to IC50 for antimalarial activity against chloroquine-resistant Plasmodium falciparum RKL9 infected in human red blood cells; type: toxicity, cell-based; conditions: read-out: Ratio IC50; in short: as §1
Plasmodium berghei [6] = assay: Antimalarial activity against Plasmodium berghei NK65 infected in Swiss albino mouse assessed as reduction in parasitemia at 25 mg/kg, po administered 4 hrs post infection for 4 days measured on day 4 post infection by giemsa staining based microscopic method; type: functional; parameters: scale not given: the % may be the effect or the level left
In short: (§2)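 Peters 4-day suppressive test: female Swiss albino mice (20-25 g), groups of five, infected ip with about 10-15% P. berghei NK65-parasitized erythrocytes from a donor mouse. Oral dosing began 4 h later and was given on days 0-3. Vehicle-only group served as negative control. On day 4, tail-vein smears were methanol-fixed, Giemsa-stained and read at 1000×. % suppression was calculated against the negative control.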

Rattus norvegicus = assay: Acute toxicity in Wistar rat assessed as inflammatory cells infiltration in periportal area of liver at <300 mg/kg, po measured after 14 days; type: organism-based; conditions: in vivo, 336 h
Plasmodium berghei [7] = assay: Antimalarial activity against Plasmodium berghei NK65 infected in Swiss albino mouse assessed as mean survival days at 50 mg/kg, po administered 4 hrs post infection for 4 days measured up to 30 days (Rvb= 7.2 days); type: functional
Plasmodium berghei [8] = assay: Antimalarial activity against Plasmodium berghei NK65 infected in Swiss albino mouse assessed as mean survival days at 25 mg/kg, po administered 4 hrs post infection for 4 days measured up to 30 days (reference value: 7.2 days); type: functional
Plasmodium berghei [9] = assay: Antimalarial activity against Plasmodium berghei NK65 infected in Swiss albino mouse assessed as reduction in parasitemia at 50 mg/kg, po administered 4 hrs post infection for 4 days measured on day 4 post infection by giemsa staining based microscopic method; type: functional; parameters: scale not given: the % may be the effect or the level left; in short: as §2
mu-oxodimeric heme [10] = assay: Binding affinity to mu-oxodimeric heme (unknown origin) assessed as 1:1 stoichiometry for mu-oxodimeric heme-compound complex up to 100 uM at pH 5.8 by Job's plot analysis
In short: (§3)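 Hemin stock was 10 mM in 0.1 M NaOH, sonicated 30 min, then diluted in 20 mM phosphate buffer pH 5.8 to give µ-oxodimeric heme. Compound from 2 mM DMSO stock was titrated in (0-100 µM) and absorbance followed at 362 nm. Log K was obtained by titration, and stoichiometry by molar-fraction Job's plot.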

mu-oxodimeric heme [11] = assay: Binding affinity to mu-oxodimeric heme (unknown origin) assessed as association constant at pH 5.8 by UV-titration method; in short: as §3
Heme [12] = assay: Binding affinity to monomeric heme (unknown origin) assessed as association constant at pH 5.6 by UV-titration method
In short: (§4)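 Hemin stock was 1.2 mM in DMSO. It was diluted into aqueous DMSO (40%) buffered with HEPES pH 7.4 (0.02 M), or with MES for the pH 5.6 run. The titrant (2 mM stock in DMSO) was added stepwise at 0-100 µM final, and the Soret band was read at 402 nm. Association constant (log K) was derived by titration.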

Heme [13] = assay: Binding affinity to monomeric heme (unknown origin) assessed as association constant at pH 7.4 by UV-titration method; in short: as §4
Heme [14] = assay: Binding affinity to monomeric heme assessed as 1:1 stoichiometry for heme-compound complex up to 100 uM at pH 5.6 by Job's plot analysis
In short: (§5)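 Monomeric hemin was prepared in 40% DMSO with 0.02 M HEPES (pH 7.4) or 0.02 M MES (pH 5.6). Absorbance was monitored at 402 nm. Complex stoichiometry was determined by a molar-fraction Job's plot.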

Heme [15] = assay: Binding affinity to monomeric heme assessed as 1:1 stoichiometry for heme-compound complex up to 100 uM at pH 7.4 by Job's plot analysis; in short: as §5
Plasmodium berghei [16] = assay: Antimalarial activity against Plasmodium berghei NK65 infected in Swiss albino mouse assessed as mean survival days at 5 mg/kg, po administered 4 hrs post infection for 4 days measured up to 30 days (reference value: 7.2 days); type: functional
Plasmodium berghei [17] = assay: Antimalarial activity against Plasmodium berghei NK65 infected in Swiss albino mouse assessed as reduction in parasitemia at 5 mg/kg, po administered 4 hrs post infection for 4 days measured on day 4 post infection by giemsa staining based microscopic method; type: functional; parameters: scale not given: the % may be the effect or the level left; in short: as §2

Compound | IC50 (Plasmodium falciparum [1]) [µg/mL] | IC50 (Plasmodium falciparum [2]) [µg/mL] | selectivity ratio [3] | Ratio IC50 [4] | selectivity ratio [5] | also measured
CC(=O)c1ccc(OCC2=NCCO2)cc1 | 0.737 (≈ 3.36 µM) |  |  |  |  | 
O=C(/C=C/c1ccc(F)cc1)c1ccc(OCC2=NCCO2)cc1 | 0.813 (≈ 2.5 µM) |  |  |  |  | 
O=C(/C=C/c1cccc([N+](=O)[O-])c1)c1ccc(OCC2=NCCO2)cc1 | 1.57 (≈ 4.46 µM) |  |  |  |  | 
COc1ccc(C2CC(c3ccc(OCC4=NCCO4)cc3)=NN2c2ccccc2)cc1 (configuration not stated) | 0.545 (≈ 1.27 µM) | 1.57 (≈ 3.67 µM) | 30.4 | 2.88 | 10.5 | 
O=C(/C=C/c1cccc(Cl)c1)c1ccc(OCC2=NCCO2)cc1 | 0.577 (≈ 1.69 µM) |  |  |  |  | 
NS(=O)(=O)c1ccc(N2N=C(c3ccc(OCC4=NCCO4)cc3)CC2c2ccc(Cl)cc2)cc1 (configuration not stated) | 0.471 (≈ 0.922 µM) | 1.82 (≈ 3.57 µM) | 22.2 | 3.87 | 5.7 | 
Fc1ccc(C2CC(c3ccc(OCC4=NCCO4)cc3)=NN2c2ccccc2)cc1 (configuration not stated) | 0.645 (≈ 1.55 µM) |  |  |  |  | 
Cc1ccc(C2CC(c3ccc(OCC4=NCCO4)cc3)=NN2c2ccccc2)cc1 (configuration not stated) | 1.01 (≈ 2.45 µM) |  |  |  |  | 
NS(=O)(=O)c1ccc(N2N=C(c3ccc(OCC4=NCCO4)cc3)CC2c2cccc(Cl)c2)cc1 (configuration not stated) | 0.552 (≈ 1.08 µM) | 2.15 (≈ 4.22 µM) | 34.2 | 3.9 | 8.7 | 
O=C(/C=C/c1ccc([N+](=O)[O-])cc1)c1ccc(OCC2=NCCO2)cc1 | 0.723 (≈ 2.05 µM) |  |  |  |  | 
O=C(/C=C/c1ccc(O)cc1)c1ccc(OCC2=NCCO2)cc1 | 2.44 (≈ 7.54 µM) |  |  |  |  | 
COc1ccc(C2CC(c3ccc(OCC4=NCCO4)cc3)=NN2)cc1 (configuration not stated) | 1.03 (≈ 2.94 µM) |  |  |  |  | 
NS(=O)(=O)c1ccc(N2N=C(c3ccc(OCC4=NCCO4)cc3)CC2c2ccc3c(c2)OCCO3)cc1 (configuration not stated) | 2.15 (≈ 4.03 µM) |  |  |  |  | 
c1ccc(N2N=C(c3ccc(OCC4=NCCO4)cc3)CC2c2c[nH]c3ccccc23)cc1 (configuration not stated) | 0.459 (≈ 1.05 µM) | 4.23 (≈ 9.7 µM) | 21.3 | 9.22 | 2.3 | 
O=C(/C=C/c1c[nH]c2ccccc12)c1ccc(OCC2=NCCO2)cc1 | 0.936 (≈ 2.7 µM) |  |  |  |  | 
NS(=O)(=O)c1ccc(N2N=C(c3ccc(OCC4=NCCO4)cc3)CC2c2cccc([N+](=O)[O-])c2)cc1 (configuration not stated) | 1.02 (≈ 1.96 µM) |  |  |  |  | 

Compound | IC50 (Plasmodium falciparum [1]) [µg/mL] | IC50 (Plasmodium falciparum [2]) [µg/mL] | selectivity ratio [3] | Ratio IC50 [4] | selectivity ratio [5] | also measured
NS(=O)(=O)c1ccc(N2N=C(c3ccc(OCC4=NCCO4)cc3)CC2c2ccc([N+](=O)[O-])cc2)cc1 (configuration not stated) | 0.627 (≈ 1.2 µM) |  |  |  |  | 
O=C(/C=C/c1cccc(O)c1)c1ccc(OCC2=NCCO2)cc1 | 0.515 (≈ 1.59 µM) | 1.57 (≈ 4.86 µM) | 23.6 | 3.05 | 7.7 | 
CC(=O)N1N=C(c2ccc(OCC3=NCCO3)cc2)CC1c1ccc(Cl)cc1 (configuration not stated) | 0.513 (≈ 1.29 µM) | 1.57 (≈ 3.95 µM) | 29.5 | 3.06 | 9.6 | 
c1ccc2c(C3CC(c4ccc(OCC5=NCCO5)cc4)=NN3)c[nH]c2c1 (configuration not stated) | 0.657 (≈ 1.82 µM) |  |  |  |  | 
O=C(/C=C/c1ccc(Cl)cc1)c1ccc(OCC2=NCCO2)cc1 | 0.557 (≈ 1.63 µM) | 1.82 (≈ 5.33 µM) | 25.5 | 3.27 | 7.8 | 
COc1ccc(C2CC(c3ccc(OCC4=NCCO4)cc3)=NN2c2ccc(S(N)(=O)=O)cc2)cc1 (configuration not stated) | 0.322 (≈ 0.636 µM) | 0.737 (≈ 1.45 µM) | 12.5 | 2.29 | 5.5 | Activity (Plasmodium berghei [6]): 63.89%; Activity (Rattus norvegicus): Non-Toxic; MSD (Plasmodium berghei [7]): 15.6 days; MSD (Plasmodium berghei [8]): 11.4 days; Activity (Plasmodium berghei [9]): 79.33%; Activity (mu-oxodimeric heme [10]): Active; log K (mu-oxodimeric heme [11]): 4.34; log K (Heme [12]): 4.98; log K (Heme [13]): 5.87; Activity (Heme [14]): Active; Activity (Heme [15]): Active
O=C(/C=C/c1ccccc1)c1ccc(OCC2=NCCO2)cc1 | 1.77 (≈ 5.77 µM) |  |  |  |  | 
O=C(/C=C/c1ccc2c(c1)OCCO2)c1ccc(OCC2=NCCO2)cc1 | 4.23 (≈ 11.6 µM) |  |  |  |  | 
COc1cccc(/C=C/C(=O)c2ccc(OCC3=NCCO3)cc2)c1 | 1.82 (≈ 5.4 µM) |  |  |  |  | 
Clc1ccc(C2CC(c3ccc(OCC4=NCCO4)cc3)=NN2c2ccccc2)cc1 (configuration not stated) | 0.477 (≈ 1.1 µM) | 1.57 (≈ 3.64 µM) | 23.3 | 3.29 | 7.1 | 
NS(=O)(=O)c1ccc(N2N=C(c3ccc(OCC4=NCCO4)cc3)CC2c2ccc(F)cc2)cc1 (configuration not stated) | 0.419 (≈ 0.847 µM) | 1.77 (≈ 3.59 µM) | 19.8 | 4.23 | 4.6 | 
Cc1ccc(/C=C/C(=O)c2ccc(OCC3=NCCO3)cc2)cc1 | 2.68 (≈ 8.34 µM) |  |  |  |  | 
COc1ccc(/C=C/C(=O)c2ccc(OCC3=NCCO3)cc2)cc1 | 1.57 (≈ 4.66 µM) |  |  |  |  | 
COc1cccc(C2CC(c3ccc(OCC4=NCCO4)cc3)=NN2c2ccc(S(N)(=O)=O)cc2)c1 (configuration not stated) | 0.413 (≈ 0.815 µM) | 0.936 (≈ 1.85 µM) | 18.4 | 2.27 | 8.1 | 
CCN(CC)CCCC(C)Nc1ccnc2cc(Cl)ccc12 (configuration not stated) [CHLOROQUINE] |  |  |  |  |  | MSD (Plasmodium berghei [16]): 30 days; Activity (Plasmodium berghei [17]): 97.1%
